The record followed here is ChEMBL document CHEMBL3244360, “Usnic acid derivatives as potential antineoplastic agents” (J Med Chem, 1979).

The structures appear in SMILES notation. The source made the active and inactive calls. The calls are words filed in the database; no cut-off is given here.

By logP is commonly meant the decadic logarithm of the partition coefficient of the neutral form, usually between octanol and water. A lower logP goes with lower lipophilicity. What is called T/C is the ratio of treated to control.

Tested on in the first data set: not listed separately
Put plainly: Octanol-water partition coefficient, log P of the compound by high-performance liquid chromatography.
Conditions: not given
The format is physicochemical.
Consider `COC12CC(O)=C(C(C)=O)C(=O)C1(C)c1c(OC(C)=O)c(C)c(O)c(C(C)=O)c1O2` (mixture of isomers), for which the logP is 2.6.
The same measure, in the same setting: with `CC(=O)C1=C(O)C=C2Oc3c(C(C)=O)c(O[C@@H]4O[C@H](CO)[C@@H](O)[C@H](O)[C@H]4O)c(C)c(O)c3C2(C)C1=O` (some centres not stated) the figure was 0.56; with `CC(=O)c1c(O)c(C)c(O)c2c1OC1=CC(=O)/C(=C(\C)N)C(=O)C12C` (configuration not stated), 3.2.
Same read-out and setting: with `CC(=O)c1c(O)c(C)c(O)c2c1OC1=Cc3c(c(C)nn3-c3ccccc3)C(=O)C12C` (configuration not stated) the figure was 3.2; with `C=C1c2c(O)c(C)c(O)c(C(C)=O)c2OC12C=C(C(=O)O)C(=O)C2` (configuration not stated), 1.3.

The next data set has as its system L1210. Put plainly: Growth inhibition of mouse L1210 cells at 0.14 umol/ml after 23 to 46 hrs by coulter counter analysis. Type of data set: functional, cell-based.
Conditions: not given
In short, it runs like this: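 L1210 cells grown in RPMI 1630 with 16.7% heat-inactivated fetal calf serum and gentamicin 40 µg/mL. Exponentially growing cells were washed and seeded at 1 × 10^5 cells/mL. Drug was added in Me2SO to a final 1.39 ± 0.17 × 10^-7 mol/mL with continuous exposure at 37 °C. Coulter counts at 23 and 46 h gave percent inhibition versus untreated control.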
For the compound `CC(=O)c1c(O)c(C)c(O)c2c1OC1=CC(=O)c3c(C)noc3C12C` (configuration not stated), the “growth inhibition (GI)” value was “Active”.
Same read-out and setting: with `COC12CC(O)=C(C(C)=O)C(=O)C1(C)c1c(OC(C)=O)c(C)c(O)c(C(C)=O)c1O2` (mixture of isomers) the entry was “Active”; with `CC(=O)c1c(O)c(C)c(O)c2c1OC1=CC(=O)/C(=C(\C)N)C(=O)C12C` (configuration not stated), “Active”.
In the case of `CC(=O)c1c(O)c(C)c(O)c2c1OC1=Cc3c(c(C)nn3-c3ccccc3)C(=O)C12C` (configuration not stated), the “growth inhibition (GI)” value is “Active”.

The next data set has as its system P388. Put plainly: Antitumor activity against mouse P388 cells allografted in mouse assessed as host median survival time at 6 mg/kg/day, ip administered as gum acacia suspension on days 1 to 9 relative to control. Type of data set: functional. To be noted: route intraperitoneal. In short, it runs like this: (§1)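 Tumored mice got the compound intraperitoneally as a gum acacia suspension once daily on days 1-9 (nine injections), with doses in (mg/kg)/day. Read-out was T/C, the median survival time of treated over control animals as a percentage. Dose-response assays were generally run in duplicate, and the highest T/C per assay is reported with its dose.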
In the case of `CC(=O)c1c(O)c(C)c(O)c2c1OC1=CC(=O)/C(=C(\C)N)C(=O)C12C` (configuration not stated), the T/C stood at 107%.
On the same count and under the same terms, in the case of `CC(=O)c1c(O)c(C)c(O)c2c1OC1=Cc3c(c(C)nn3-c3ccccc3)C(=O)C12C` (configuration not stated) it was 122%.

The next data set deals with P388. Put plainly: Antitumor activity against mouse P388 cells allografted in mouse assessed as host median survival time at 12 mg/kg/day, ip administered as gum acacia suspension on days 1 to 9 relative to control. Type of data set: functional. The note with it: route intraperitoneal. In short, it runs like this: as §1
Consider `CC(=O)c1c(O[C@@H]2O[C@H](CO)[C@@H](O)[C@H](O)[C@H]2O)c(C)c(O)c2c1OC1=CC(=O)/C(=C(/C)N)C(=O)C12C` (some centres not stated), for which the T/C was determined as 104%.
`C=C1c2c(O)c(C)c(O)c(C(C)=O)c2OC12C=C(C(=O)O)C(=O)C2` (configuration not stated): the T/C came to 112%.

Another data set concerns P388. The data set can be described thus: Antitumor activity against mouse P388 cells allografted in mouse assessed as host median survival time at 25 mg/kg/day, ip administered as gum acacia suspension on days 1 to 9 relative to control. The format is functional. The note with it: route intraperitoneal. In a few lines: as §1
On to `CC(=O)c1c(O[C@@H]2O[C@H](CO)[C@@H](O)[C@H](O)[C@H]2O)c(C)c(O)c2c1OC1=CC(=O)/C(=C(/C)N)C(=O)C12C` (some centres not stated), for which the T/C was determined as 108%.
Still for that read-out and setting: in the case of `COC12CC(O)=C(C(C)=O)C(=O)C1(C)c1c(OC(C)=O)c(C)c(O)c(C(C)=O)c1O2` (mixture of isomers) it was 106%.
On the same count and under the same terms, with `CC(=O)C1=C(O)C=C2Oc3c(C(C)=O)c(O[C@@H]4O[C@H](CO)[C@@H](O)[C@H](O)[C@H]4O)c(C)c(O)c3C2(C)C1=O` (some centres not stated) the figure was 102%; with `C=C1c2c(O)c(C)c(O)c(C(C)=O)c2OC12C=C(C(=O)O)C(=O)C2` (configuration not stated), 108%.

Another data set relates to P388. The data set can be described thus: Antitumor activity against mouse P388 cells allografted in mouse assessed as host median survival time at 50 mg/kg/day, ip administered as gum acacia suspension on days 1 to 9 relative to control. The format is functional. To be noted: route intraperitoneal. In a few lines: as §1
`CC(=O)C1=C(O)C=C2Oc3c(C(C)=O)c(O[C@@H]4O[C@H](CO)[C@@H](O)[C@H](O)[C@H]4O)c(C)c(O)c3C2(C)C1=O` (some centres not stated): the T/C turned out to be 108%.

The next data set relates to P388. The data set can be described thus: Antitumor activity against mouse P388 cells allografted in mouse assessed as host median survival time at 100 mg/kg/day, ip administered as gum acacia suspension on days 1 to 9 relative to control. To be noted: route intraperitoneal. The format is functional. In short, it runs like this: as §1
Regarding `CC(=O)c1c(O)c(C)c(O)c2c1OC1=CC(=O)c3c(C)noc3C12C` (configuration not stated), the T/C is listed as 114%.
As to `CC(=O)c1c(O)c(C)c(O)c2c1OC1=Cc3onc(C)c3C(=O)C12C` (configuration not stated), the T/C was determined as 104%.
The same measure, in the same setting: in the case of `COC12CC(O)=C(C(C)=O)C(=O)C1(C)c1c(OC(C)=O)c(C)c(O)c(C(C)=O)c1O2` (mixture of isomers) it was 124%.

In the next data set the test system is P388. Put plainly: Antitumor activity against mouse P388 cells allografted in mouse assessed as host median survival time at 200 mg/kg/day, ip administered as gum acacia suspension on days 1 to 9 relative to control. The format is functional. To be noted: route intraperitoneal. In a few lines:
as §1
With `CC(=O)c1c(O)c(C)c(O)c2c1OC1=Cc3c(c(C)nn3-c3ccccc3)C(=O)C12C` (configuration not stated), the T/C came out at 110%.

Tested on in another data set: not listed separately
Put plainly: Antitumor activity against mouse LCC cells allografted in mouse assessed as host median survival time at 6 mg/kg/day, ip administered as gum acacia suspension on days 1 to 9 relative to control. The format is functional, Lewis lung carcinoma. To be noted: route intraperitoneal. In a few lines:
as §1
In the case of `CC(=O)c1c(O)c(C)c(O)c2c1OC1=CC(=O)c3c(C)noc3C12C` (configuration not stated), the T/C is given as 112%.
On the same count and under the same terms, with `CC(=O)c1c(O)c(C)c(O)c2c1OC1=CC(=O)/C(=C(\C)N)C(=O)C12C` (configuration not stated) the figure was 110%.

Tested on in the next data set: not listed separately
Put plainly: Antitumor activity against mouse LCC cells allografted in mouse assessed as host median survival time at 12 mg/kg/day, ip administered as gum acacia suspension on days 1 to 9 relative to control. Type of data set: functional, Lewis lung carcinoma. The note with it: route intraperitoneal. In a few lines:
as §1
For the compound `CC(=O)c1c(O)c(C)c(O)c2c1OC1=CC(=O)c3c(C)noc3C12C` (configuration not stated), the T/C was found to be 117%.

Tested on in the next data set: not listed separately
Put plainly: Antitumor activity against mouse LCC cells allografted in mouse assessed as host median survival time at 25 mg/kg/day, ip administered as gum acacia suspension on days 1 to 9 relative to control. The format is functional, Lewis lung carcinoma. To be noted: route intraperitoneal. In a few lines:
as §1
As for `CC(=O)c1c(O)c(C)c(O)c2c1OC1=Cc3c(c(C)nn3-c3ccccc3)C(=O)C12C` (configuration not stated), the T/C amounted to 111%.

Tested on in another data set: not listed separately
The data set can be described thus: Antitumor activity against mouse LCC cells allografted in mouse assessed as host median survival time at 50 mg/kg/day, ip administered as gum acacia suspension on days 1 to 9 relative to control. To be noted: route intraperitoneal. The format is functional, Lewis lung carcinoma. In short, it runs like this:
as §1
For the compound `CC(=O)c1c(O)c(C)c(O)c2c1OC1=Cc3onc(C)c3C(=O)C12C` (configuration not stated), the T/C was 111%.
Same read-out and setting: in the case of `COC12CC(O)=C(C(C)=O)C(=O)C1(C)c1c(OC(C)=O)c(C)c(O)c(C(C)=O)c1O2` (mixture of isomers) it was 108%; in that of `CC(=O)c1c(O)c(C)c(O)c2c1OC1=CC(=O)/C(=C(\C)N)C(=O)C12C` (configuration not stated), 111%.
`C=C1c2c(O)c(C)c(O)c(C(C)=O)c2OC12C=C(C(=O)O)C(=O)C2` (configuration not stated): the T/C was determined as 127%.

Tested on in a further data set: not listed separately
The data set can be described thus: Antitumor activity against mouse LCC cells allografted in mouse assessed as host median survival time at 100 mg/kg/day, ip administered as gum acacia suspension on days 1 to 9 relative to control. To be noted: route intraperitoneal. Type of data set: functional, Lewis lung carcinoma. In a few lines: as §1
Turning to `CC(=O)c1c(O)c(C)c(O)c2c1OC1=Cc3c(c(C)nn3-c3ccccc3)C(=O)C12C` (configuration not stated), the T/C is on record as 108%.
On the same count and under the same terms, with `C=C1c2c(O)c(C)c(O)c(C(C)=O)c2OC12C=C(C(=O)O)C(=O)C2` (configuration not stated) the figure was 109%.
